The values below come from ChEMBL document CHEMBL4354879, “Bioisosteric Discovery of NPA101.3, a Second-Generation RET/VEGFR2 Inhibitor Optimized for Single-Agent Polypharmacology” (J Med Chem, 2020).

For data set [1], the target named is T1, SHC-transforming protein 1 (Homo sapiens) (UniProt P29353).
T1 sequence (whole entry): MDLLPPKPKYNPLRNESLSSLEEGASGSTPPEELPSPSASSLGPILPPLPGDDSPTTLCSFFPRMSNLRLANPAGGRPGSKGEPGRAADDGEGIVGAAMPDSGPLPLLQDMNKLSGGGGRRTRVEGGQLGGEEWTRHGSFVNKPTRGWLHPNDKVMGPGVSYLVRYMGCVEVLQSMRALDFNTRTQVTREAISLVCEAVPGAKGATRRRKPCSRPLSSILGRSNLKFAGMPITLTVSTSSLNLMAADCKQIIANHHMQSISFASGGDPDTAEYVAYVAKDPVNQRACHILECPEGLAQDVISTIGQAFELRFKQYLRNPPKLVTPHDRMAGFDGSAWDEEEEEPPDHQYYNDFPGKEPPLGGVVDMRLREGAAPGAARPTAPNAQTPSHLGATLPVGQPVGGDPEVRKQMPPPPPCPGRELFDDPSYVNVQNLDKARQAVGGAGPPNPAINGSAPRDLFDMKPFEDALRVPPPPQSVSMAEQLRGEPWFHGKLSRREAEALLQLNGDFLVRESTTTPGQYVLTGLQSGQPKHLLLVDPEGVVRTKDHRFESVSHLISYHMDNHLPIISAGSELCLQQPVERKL
As to the kind of experiment: Effect on SHC phosphorylation in RET deficient human A549 cells at 1 to 100 nM measured after 2 hrs by western blot analysis. The data set is classed as cell-based.

The species entered for data set [2] is Homo sapiens. In words: Inhibition of CCDC6/RET isoform 9 (unknown origin) expressed in mouse NIH/3T3 cells assessed as reduction in RET phosphorylation at Y905 residue at 1 to 100 nM measured after 2 hrs by Western blot analysis. The format is cell-based. A digest of the protocol:
(§1)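 Serum-starved RAT1 (RET point mutants) or NIH3T3 (RET rearrangements) cells expressing short RET-9 isoform, treated 2 h; 50 μg total lysate immunoblotted with anti-phospho-Y1062 and anti-phospho-Y905 RET antibodies, normalized to total RET; ECL detection. Compound from 50 mM DMSO stock diluted in growth medium.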
For orientation: In western blotting, separated proteins are transferred to a membrane and probed.

Data set [3] concerns BaF3. In words: Cytotoxicity against mouse BAF3 cells assessed as reduction in cell proliferation supplemented with fresh medium containing compound for every 2 to 3 days and measured daily. The format is cell-based. A digest of the protocol:
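Ba/F3 cells (parental with IL-3 10 ng/mL; RET/C634R, RET/M918T, NCOA4-RET stable transfectants, RET-51 isoform) were seeded at 200000/well in 10% FCS. Drug or vehicle was added the day after plating, with medium changed every 2–3 days, and cells were counted daily. […] This was a single experiment in triplicate.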

Data set [4] can be described thus: Toxicity in BALB/c nu/nu mouse assessed as change in glucose level at 10 mg/kg, po administered daily for 7 days. The format is organism-based. The settings on record: in vivo, 168 h.
Data set [5] is filed under the species Homo sapiens. As to the kind of experiment: Effect on MAPK phosphorylation in RET deficient human PC9 cells at 1 to 100 nM measured after 2 hrs by western blot analysis.
Data set [6] deals with Vascular endothelial growth factor receptor 2 (Homo sapiens, UniProt P35968). As to the kind of experiment: Inhibition of recombinant human His-tagged VEGFR2 cytoplasmic domain (789 to 1356 residues) expressed in baculovirus expression system using peptide substrate preincubated for 60 mins followed by substrate addition by microfluidic assay.
Vascular endothelial growth factor receptor 2, sequence (P35968 whole entry, the tested form may be a part): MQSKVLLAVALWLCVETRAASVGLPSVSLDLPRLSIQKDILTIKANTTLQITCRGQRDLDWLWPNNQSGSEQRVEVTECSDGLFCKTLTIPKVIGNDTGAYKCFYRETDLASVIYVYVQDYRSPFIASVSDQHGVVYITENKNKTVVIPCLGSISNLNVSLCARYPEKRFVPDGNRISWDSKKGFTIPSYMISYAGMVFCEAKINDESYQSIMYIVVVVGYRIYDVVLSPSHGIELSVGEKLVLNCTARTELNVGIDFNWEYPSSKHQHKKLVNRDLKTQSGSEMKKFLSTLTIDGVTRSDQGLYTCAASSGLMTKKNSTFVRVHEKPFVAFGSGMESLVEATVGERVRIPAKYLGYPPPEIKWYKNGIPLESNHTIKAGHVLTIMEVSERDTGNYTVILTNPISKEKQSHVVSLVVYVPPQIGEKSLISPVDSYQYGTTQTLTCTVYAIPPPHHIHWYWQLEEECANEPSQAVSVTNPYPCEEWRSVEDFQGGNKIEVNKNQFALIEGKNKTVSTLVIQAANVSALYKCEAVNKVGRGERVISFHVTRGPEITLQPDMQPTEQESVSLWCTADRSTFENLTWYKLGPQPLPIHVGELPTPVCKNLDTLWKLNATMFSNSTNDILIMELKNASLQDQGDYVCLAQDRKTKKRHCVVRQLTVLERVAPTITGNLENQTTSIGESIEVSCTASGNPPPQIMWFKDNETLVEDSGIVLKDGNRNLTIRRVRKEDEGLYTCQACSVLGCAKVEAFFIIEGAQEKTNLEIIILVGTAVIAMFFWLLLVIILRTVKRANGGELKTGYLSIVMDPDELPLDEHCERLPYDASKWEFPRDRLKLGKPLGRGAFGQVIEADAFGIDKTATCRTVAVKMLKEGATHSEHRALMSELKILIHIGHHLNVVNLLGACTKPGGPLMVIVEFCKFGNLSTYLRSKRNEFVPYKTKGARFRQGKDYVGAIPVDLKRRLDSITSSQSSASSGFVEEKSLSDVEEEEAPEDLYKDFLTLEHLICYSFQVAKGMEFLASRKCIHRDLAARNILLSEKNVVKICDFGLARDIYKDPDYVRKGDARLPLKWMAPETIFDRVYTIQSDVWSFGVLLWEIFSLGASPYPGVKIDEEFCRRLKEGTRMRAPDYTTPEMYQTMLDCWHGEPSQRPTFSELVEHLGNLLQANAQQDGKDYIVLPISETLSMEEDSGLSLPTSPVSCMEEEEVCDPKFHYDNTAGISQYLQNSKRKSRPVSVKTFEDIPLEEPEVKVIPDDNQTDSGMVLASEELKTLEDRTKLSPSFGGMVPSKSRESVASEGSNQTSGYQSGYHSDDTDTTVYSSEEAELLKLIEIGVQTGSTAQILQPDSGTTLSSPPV
The species named for data set [7] is Homo sapiens. As to the kind of experiment: Effect on MAPK phosphorylation in RET deficient human Nthy-ori 3-1 cells at 1 to 100 nM measured after 2 hrs by western blot analysis.
For data set [8], the system named is Proto-oncogene tyrosine-protein kinase receptor Ret (Homo sapiens), P07949 [M918T]. As to the kind of experiment: Inhibition of Ret isoform 9 M918T mutant in human MZ-CRC-1 cells assessed as reduction in SHC phosphorylation at 0.3 to 30 nM measured after 2 hrs by Western blot analysis. The format is cell-based.
Proto-oncogene tyrosine-protein kinase receptor Ret (Homo sapiens), P07949 [M918T], sequence (P07949 whole entry M918T, canonical isoform): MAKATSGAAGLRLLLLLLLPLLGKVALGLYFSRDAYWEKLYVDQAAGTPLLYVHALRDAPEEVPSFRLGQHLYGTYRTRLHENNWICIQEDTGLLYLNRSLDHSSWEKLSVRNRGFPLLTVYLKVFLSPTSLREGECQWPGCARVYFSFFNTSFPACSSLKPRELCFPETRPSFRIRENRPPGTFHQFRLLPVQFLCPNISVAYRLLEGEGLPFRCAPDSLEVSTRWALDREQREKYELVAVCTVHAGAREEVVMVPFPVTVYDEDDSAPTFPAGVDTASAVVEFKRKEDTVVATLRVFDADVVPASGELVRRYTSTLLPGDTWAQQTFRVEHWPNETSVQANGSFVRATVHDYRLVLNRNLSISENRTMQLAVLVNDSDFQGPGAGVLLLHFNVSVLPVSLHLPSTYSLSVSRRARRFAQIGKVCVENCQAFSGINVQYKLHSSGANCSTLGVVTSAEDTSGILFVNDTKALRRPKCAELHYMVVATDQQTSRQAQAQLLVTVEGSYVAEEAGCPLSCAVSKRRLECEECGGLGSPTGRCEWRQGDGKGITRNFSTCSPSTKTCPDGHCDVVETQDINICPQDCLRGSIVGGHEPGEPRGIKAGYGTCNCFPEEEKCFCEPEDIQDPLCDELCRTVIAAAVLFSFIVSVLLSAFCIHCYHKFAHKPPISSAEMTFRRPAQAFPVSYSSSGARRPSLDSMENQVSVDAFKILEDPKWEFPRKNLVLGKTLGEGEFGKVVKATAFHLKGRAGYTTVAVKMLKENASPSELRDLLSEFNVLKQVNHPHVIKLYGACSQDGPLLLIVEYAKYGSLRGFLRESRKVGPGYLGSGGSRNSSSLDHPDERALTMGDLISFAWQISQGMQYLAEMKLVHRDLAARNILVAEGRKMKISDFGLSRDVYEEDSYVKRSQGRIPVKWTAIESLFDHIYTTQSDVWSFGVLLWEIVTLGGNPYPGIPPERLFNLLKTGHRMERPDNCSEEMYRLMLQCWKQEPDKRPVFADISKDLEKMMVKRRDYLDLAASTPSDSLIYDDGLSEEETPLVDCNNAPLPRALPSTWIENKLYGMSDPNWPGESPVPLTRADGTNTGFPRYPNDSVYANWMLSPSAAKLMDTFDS
For data set [9] the test system is unchanged. In words: Inhibition of Ret isoform 9 M918T mutant in human MZ-CRC-1 cells assessed as reduction in phosphorylation at Y1062 residue at 0.3 to 30 nM measured after 2 hrs by Western blot analysis. The format is cell-based.
In data set [10] the test system is BaF3. In words: Inhibition of NCOA4/RET […] (unknown origin) expressed in mouse BAF3 cells assessed as reduction in RET phosphorylation at Y905 residue at 0.3 to 30 nM measured after 2 hrs by Western blot analysis. The data set is classed as cell-based. To be noted: Homo sapiens. A digest of the protocol: (§2)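 Ba/F3 cells stably expressing long-isoform RET-51 mutants (electroporation), cultured in RPMI/10% FCS without IL-3; RET phosphorylation read by Western blot with anti-phospho-Y905 and anti-phospho-Y1062 antibodies, ECL detection.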

The test system of data set [11] is Proto-oncogene tyrosine-protein kinase receptor Ret (Homo sapiens), P07949 [M918T]. In words: Inhibition of RET isoform 9 M918T mutant (unknown origin) expressed in rat Rat1 assessed as reduction in RET phosphorylation at Y905 residue at 1 to 100 nM measured after 2 hrs by Western blot analysis. The data set is classed as cell-based. A digest of the protocol: as §1

In data set [12] the target is T1, SHC-transforming protein 1 (Homo sapiens). As to the kind of experiment: Effect on SHC phosphorylation in RET deficient human Calu1 cells at 1 to 100 nM measured after 2 hrs by western blot analysis.
For data set [13], the target named is Proto-oncogene tyrosine-protein kinase receptor Ret (Homo sapiens, UniProt P07949). In words: Inhibition of recombinant human GST-tagged RET cytoplasmic domain (658 to 1114 residues) expressed in baculovirus expression system using 5'FAM-EPLYWSFPA as substrate preincubated for 60 mins followed by substrate addition by microfluidic assay.
Proto-oncogene tyrosine-protein kinase receptor Ret, sequence (P07949 whole entry, the tested form may be a part): as the sequence (P07949 whole entry M918T, canonical isoform) above, with T918M counted along it
The test system of data set [14] is BaF3. In words: Inhibition of NCOA4/RET […] (unknown origin) expressed in mouse BAF3 cells assessed as reduction in RET phosphorylation at Y1062 residue at 0.3 to 30 nM measured after 2 hrs by Western blot analysis. The data set is classed as cell-based. The settings on record: Homo sapiens. In a few lines: as §2
Data set [15] is filed under the species Homo sapiens. In words: Effect on MAPK phosphorylation in RET deficient human Calu1 cells at 1 to 100 nM measured after 2 hrs by western blot analysis.
The target in data set [16] is MAP kinase-interacting serine/threonine-protein kinase 2 (Homo sapiens) (UniProt Q9HBH9). As to the kind of experiment: Binding affinity to wild-type human partial length MKNK2 (G63 to S388 residues) expressed in mammalian expression system at 100 nM by Kinomescan method relative to control.
MAP kinase-interacting serine/threonine-protein kinase 2 (Homo sapiens), sequence (Q9HBH9 whole entry, looked up, the tested form may be a part, canonical isoform): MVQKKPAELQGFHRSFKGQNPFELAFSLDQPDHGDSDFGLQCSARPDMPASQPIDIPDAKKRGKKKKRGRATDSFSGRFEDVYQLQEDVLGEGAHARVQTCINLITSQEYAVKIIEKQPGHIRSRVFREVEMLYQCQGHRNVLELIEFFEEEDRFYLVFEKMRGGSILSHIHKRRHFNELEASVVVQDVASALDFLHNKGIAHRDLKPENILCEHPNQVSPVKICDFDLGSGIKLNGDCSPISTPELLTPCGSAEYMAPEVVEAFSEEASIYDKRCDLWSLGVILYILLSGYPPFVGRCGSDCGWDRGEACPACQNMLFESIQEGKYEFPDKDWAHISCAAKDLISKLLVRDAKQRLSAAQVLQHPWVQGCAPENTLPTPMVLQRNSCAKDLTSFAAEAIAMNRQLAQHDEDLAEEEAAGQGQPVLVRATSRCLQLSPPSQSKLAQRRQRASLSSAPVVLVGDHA
The next data set has as its system Mus musculus. In words: In vivo inhibition of RET isoform 9 C634R mutant transfected in mouse NIH/3T3 cells implanted BALB/c nu/nu mouse assessed as reduction in RET phosphorylation at Y905 residue in tumor at 1 mg/kg, po administered once daily via gavage for 3 days measured 3 hrs post-last dose by Western blot analysis. The data set is classed as functional, organism-based.

The test system of data set [17] is Proto-oncogene tyrosine-protein kinase receptor Ret (Homo sapiens), P07949 [M918T]. In words: Inhibition of RET […] M918T mutant (unknown origin) expressed in mouse BAF3 cells assessed as reduction in RET phosphorylation at Y905 residue at 0.3 to 30 nM measured after 2 hrs by Western blot analysis. The format is cell-based. In a few lines:
as §2

The target in data set [18] is T1, SHC-transforming protein 1 (Homo sapiens). In words: Effect on SHC phosphorylation in RET deficient human PC9 cells at 1 to 100 nM measured after 2 hrs by western blot analysis.
A further data set deals with BCPAP. As to the kind of experiment: Cytotoxicity against RET deficient human BCPAP cells supplemented with fresh medium containing compound for every 2 to 3 days measured during compound dosing. The format is functional, cell-based. In a few lines:
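Human RET-negative lines were seeded in six-well plates at 10000 cells/well, in 5% FCS (Nthy-ori-3-1) or 10% FCS (BCPAP, 8505-C, CALU-1, A549, PC-9). Drug or vehicle was added the day after plating, with medium changed every 2–3 days. Cells were counted every 2–3 days. IC50 was fitted from the last day of the growth curves.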

SMILES strings stand for the structures. Active and inactive are the calls of the source. The calls are words filed in the database; no cut-off is given here.

Turning to `CC(C)(C)c1cc(NC(=O)Cc2ccc(-n3cnc4cc(-c5ccc(S(C)(=O)=O)cc5)ccc43)cc2)no1`, the result (in data set [1]; in the data set listed under Homo sapiens [5]; in the data set listed under Homo sapiens [7]; in data set [12]; in the data set filed under Homo sapiens [15]; in data set [18]) was inactive. Further, the inhibition result (in the data set filed under Homo sapiens [2]; in [8]; in data set [9]; in the data set on BaF3 [10]; in [11]; in the data set on BaF3 [14]) was “Active” each time. The inhibition entry (in the data set on Mus musculus; in data set [17]) was “Active” throughout. Moreover, the half-maximal inhibitory concentration (IC50) in the data set on BaF3 [3] was above 100 nM; in data set [6], 3 nM; in [13] it was 1 nM; in the data set with BCPAP, above 100 nM. The Activity entry in data set [4] was “Non-Toxic”; in data set [16], above 90%.

For orientation: IC50 means the concentration needed to halve the response being measured.
